PGC1a acetyl up: raises PGC1a acetylation signal in U2OS cells. U2OS PGC1a acetylation AlphaScreen, overnight. activation, % at 15.6 µM. 0.21% of 350,000 active;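 active = every replicate reaching activation of at least 50%, whatever the mean replicate activation; inconclusive = replicates that disagree or another doubt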;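 note: hits raise the AlphaScreen acetylation signal above neutral controls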
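Test system: U2OS cells expressing flag-PGC1a plus GCN5; Amount: 7000 U2OS cells per well; Compound: single test concentration per compound; Incubation: compound overnight at 37 °C, each detection step 1 h RT; Signal: AlphaScreen lysate read.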
Hep G6PC suppr: PGC-1a acetylation activators affecting G6PC expression in hepatocytes | shares compounds with PGC1a acetyl up | primary mouse hepatocytes, G6PC mRNA qPCR, forskolin | 240 tested, under 10 active | G6PC suppression (normalized activity, % of positive control; higher = more suppression), % at 26 µM;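 active = dose curves showing G6PC suppression whose half-maximal dose is at most twice the top valid dose; inconclusive = flat curves with moderate negative activity, or unreliable fits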;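 note: G6PC expression relative to GAPDH housekeeping gene as delta delta Ct; 0% = median of neutral control wells and 100% = median of positive control wells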
Hep PCK1 suppr: PGC-1a acetylation activators affecting PCK1 expression in hepatocytes; shares compounds with PGC1a acetyl up; primary mouse hepatocytes, PCK1 mRNA qPCR, forskolin-stimulated; PCK1 expression decrease, unspecified at 26 µM; 230 tested, under 10 active; AID 743465;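 active = compounds lowering PCK1 expression whose fitted half-maximal concentration is at most twice the top tested dose; inconclusive = flat fit with moderate opposite-direction effect, or poor fit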;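 note: values are delta delta Ct of PCK1 relative to GAPDH; higher delta delta Ct means lower PCK1 expression so positive values indicate hits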
PGC1a hep suppr: PGC-1a acetylation activator altering hepatocyte PGC-1a expression. primary mouse hepatocytes, PGC-1a mRNA qPCR, forskolin; top dose 26 µM. 240 tested, under 10 active. max activity (PGC-1a expression decrease), %. shares compounds with PGC1a acetyl up;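 active = compound lowering PGC-1a expression with fitted half-maximal concentration at most twice its top tested dose; inconclusive = flat curve with moderate opposite-direction effect, or poor fit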;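 note: 0% = neutral control wells median and 100% = positive control wells median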
* marks the source's active call; other numbers are inactive results; i = inactive; ? = inconclusive; [ ] = dose if it differs, or a comment. Only a sample is shown.

SMILES | PGC1a acetyl up | others
O=c1c2ccccc2nc(/C=C/c2ccc([N+](=O)[O-])o2)n1-c1ccc(O)cc1 | 143.6*
CC1=NN(c2ccccc2)C(=O)/C1=C/c1c(O)[nH]c(=O)[nH]c1=O | -49.1
CC(=O)OC1CC(OC2C(O)CC(OC3C(O)CC(OC4CCC5(C)C(CCC6C5CCC5(C)C(C7=CC(=O)OC7)C(O)CC65O)C4)OC3C)OC2C)OC(C)C1OC1OC(CO)C(O)C(O)C1O (stereo not drawn) | -42.4
C[C@H]1CCC/C=C/[C@@H]2C[C@H](O)C[C@H]2[C@@H](O)/C=C/C(=O)O1 | -37.3
O=C1CSC2N1CCNC21CCCCC1 (stereo not drawn) | -41.7
COc1ccc(C[C@H]2NC[C@H](O)[C@H]2OC(C)=O)cc1 | -89.8
C[C@]12CC[C@H]3[C@@H](CC[C@]4(O)C[C@@H](O)CC[C@]34C=O)[C@@]1(O)CC[C@@H]2C1=CC(=O)OC1 | -96.4
CN1C2CCC1/C(=C/c1ccccn1)C(=O)/C2=C\c1ccccn1 | -77.7
C=C1C(=O)OC2CC3(C)OC3C3OC3C3=CC(OC3=O)C12 (stereo not drawn) | 85.2*
CC1CC(C)CC(C)C(O)C(C#N)=CC=CCC(C2CCCC2C(=O)O)OC(=O)CC(O)C(C)C1 (stereo not drawn) | -60.1
Cn1ncnc2c(=O)n(C)c(=O)nc1-2 | -100.1
CCOc1ccccc1N=C1SCCCN1C | -96.6
CC(C)(O)/C=C/C(=O)[C@](C)(O)C1[C@H](O)C[C@@]2(C)C3CC=C4C(C[C@H](O)[C@@H](O)C4(C)C)[C@]3(C)C(=O)C[C@]12C (stereo partly drawn) | -64.5
C[C@@H]1O[C@@H](O[C@H]2C[C@@H](O)[C@]3(CO)[C@H]4[C@H](O)C[C@]5(C)[C@@H](C6=CC(=O)OC6)CC[C@]5(O)[C@@H]4CC[C@]3(O)C2)[C@H](O)[C@H](O)[C@H]1O | -82.8
CC1=CC(=C2C(=O)NC(=S)NC2=O)C=C(C(F)(F)F)N1Cc1ccccc1 | -87.5
O=C1CN=C(c2ccccc2)c2cc([N+](=O)[O-])ccc2N1 | -46.2
O=C1/C(=C/c2ccccc2)C[C@@]2(O)[C@H]3Cc4ccc(O)c5c4[C@@]2(CCN3CC2CC2)C1O5 (stereo partly drawn) | -45.1
CCC1(CC)C(=O)C=CNC1=O | -56.1
CC1=CC(=O)C2=C(C)C[C@H](O)[C@@H]3[C@H](OC(=O)[C@H]3C)[C@@H]12 | -52.6
c1cc(CNCCc2ccc3c(c2)OCO3)ccn1 | -45.7
COc1ccc(C(c2nnnn2C2CCCCC2)N2CCC3(CC2)C(=O)NCN3c2ccccc2)cc1 (stereo not drawn) | 120.3*
c1ccc2c(N3CCNCC3)cccc2c1 | -49.3
CCOc1ccccc1CNCCc1ccc2c(c1)OCO2 | -40.1
CCc1ccc(N2C(=O)NC(=O)/C(=C\C=C\c3ccco3)C2=O)cc1 | 113.6*
C[C@@H]1CN([C@@H](C)CO)C(=O)c2c(c3ccccc3n2C)-c2ccccc2CO[C@@H]1CN(C)C(=O)Oc1ccccc1 | ? | Hep G6PC suppr=488.2;Hep PCK1 suppr=?;PGC1a hep suppr=276.2
SMILES | PGC1a acetyl up | others
COc1ccc(C(c2ccc(OC)cc2)C(Cl)(Cl)Cl)cc1 | 93.4*
COc1ccc(OC(=O)N(C)C[C@H]2OCc3ccccc3-c3c(n(C)c4ccccc34)C(=O)N([C@H](C)CO)C[C@H]2C)cc1 | 172.5* | Hep G6PC suppr=1.0;Hep PCK1 suppr=9.67;PGC1a hep suppr=49.0
COC(=O)C1C2c3ccccc3OC1(C)N=c1s/c(=C/c3cn(C)nc3C)c(=O)n12 (stereo not drawn) | -46.4
O=C1NC2C(=CC(O)C(O)C2O)c2cc3c(c(O)c21)OCO3 (stereo not drawn) | -62.7
C=C1C(=O)O[C@@H]2C[C@@H](C)[C@H]3C=CC(=O)[C@]3(O)C[C@@H]12 | 79.2*
CCOC(=O)CNC(=O)N1Cc2ccc(Br)cc2-n2nncc2C1 | -40.9
COc1ccc(-n2c(O)c(C=NCCCn3ccnc3)c(=O)[nH]c2=O)cc1 | 68.3*
Cc1ccc(OC(=O)N(C)C[C@H]2OCc3ccccc3-c3c(n(C)c4ccccc34)C(=O)N([C@@H](C)CO)C[C@H]2C)cc1 | 82.2* | Hep G6PC suppr=108.7[23.5 µM];Hep PCK1 suppr=83.5[23.5 µM];PGC1a hep suppr=103.7
C=C1C(=O)OC2CC3(C)OC3CCC(C)=CC(OC(C)=O)C12 (stereo not drawn) | 117.7*
O=C1NC2C(=CC(O)C(O)C2O)c2cc3c(cc21)OCO3 (stereo not drawn) | -85.4
Cc1ccc(N2C(=O)NC(=O)/C(=C/c3ccoc3)C2=O)cc1 | -49.5
CNCC(=O)c1ccc(O)c(O)c1 | -54.7
CC(=O)OC1CC2(O)C3CCC4CC(O)CCC4(C)C3CCC2(C)C1C1=CC(=O)OC1 (stereo not drawn) | -65.3
O=c1[nH]c2ccccc2n1C1CCN(C(c2cc3ccccc3o2)c2nnnn2Cc2ccccc2)CC1 (stereo not drawn) | -48.8
Cc1cccc(C)c1-n1nnnc1C(c1ccccc1OC(F)(F)F)N1CCC(n2c(=O)[nH]c3ccccc32)CC1 (stereo not drawn) | 61.4* | Hep G6PC suppr=i;Hep PCK1 suppr=1187;PGC1a hep suppr=135.6
CNC(=O)c1cccn(Cc2ccc(C(F)(F)F)cc2)c1=O | 68.0*
N#Cc1ccccc1NC(=O)CN1CC=C(c2ccccc2)CC1 | -46.5
CCCN(CCC)[C@@H]1CCc2cccc(O)c2C1 | -42.3
CC(=O)OCC12CC(OC(=O)CC(C)C)C(C)=CC1OC1C(O)C(OC(C)=O)C2(C)C12CO2 (stereo not drawn) | -73.6
O=[N+]([O-])c1ccc(N2CCOCC2)c2c1no[n+]2[O-] | -83.9
C[C@H]1C[C@@H](C)C(=O)[C@@H]([C@H](O)CC2CC(=O)NC(=O)C2)C1 | -68.3
NC1C2CN3CCN(C2)CC1(c1ccccc1)C3 (stereo not drawn) | -51.7
CC(C)Oc1cccnc1N(C)C1CCN(Cc2ccccc2)CC1 | -59.0
COCCCn1c(N)c(C(=O)Nc2ccccc2)c2nc3ccccc3nc21 | 51.3*
CCN(CC)c1ccc(N=Cc2c(O)n(-c3ccc(OC)cc3)c(=O)[nH]c2=O)cc1 | -46.0

Screening results: PubChem, Broad Institute
